Here are results for four compounds from ChEMBL document CHEMBL1126302, “Dispiro-1,2,4,5-tetraoxanes: a new class of antimalarial peroxides” (J Med Chem, 1992).

Broadly, the IC50 is the point on the concentration scale where inhibition reaches its midpoint. A lower IC50 goes with greater potency. A word on the ED50: it is the dose that gives a 50% effect, or the effect in half of the subjects.

The structures appear in SMILES notation. Calls of active or inactive are those of the source.

Experiment [1] deals with Mus musculus. Kind of experiment: Mean survival time of the treated mice (Mus musculus) beyond that of the control animals against Plasmodium berghei at dose 80(mg/kg); Experiment I. Type of experiment: functional.
The subject of experiment [2] is Plasmodium falciparum. In words: […] antimalarial activity against Plasmodium falciparum D6. Type of experiment: functional, organism-based.
In experiment [3] the test system is Mus musculus. In words: Mean survival time of the treated mice (Mus musculus) beyond that of the control animals against Plasmodium berghei at dose 320(mg/kg); Survival beyond 60 days is considered curative; Experiment II; active(A). Type of experiment: functional.
Experiment [4] deals with Mus musculus. In words: Mean survival time of the treated mice (Mus musculus) beyond that of the control animals against Plasmodium berghei at dose 160 (mg/kg); Experiment I. The format is functional.
In experiment [5] the test system is Mus musculus. Kind of experiment: Mean survival time of the treated mice (Mus musculus) beyond that of the control animals against Plasmodium berghei at dose 640(mg/kg); Experiment II; Survival beyond 60 days is considered curative (C). Type of experiment: functional.
For experiment [6], the system named is Mus musculus. In words: Mean survival time of the treated mice (Mus musculus) beyond that of the control animals against Plasmodium berghei at dose 20(mg/kg); Experiment II. The format is functional.
Experiment [7] relates to Mus musculus. Kind of experiment: Mean survival time of the treated mice (Mus musculus) beyond that of the control animals against Plasmodium berghei at dose 160 (mg/kg); Experiment II. Type of experiment: functional.
In experiment [8] the test system is Mus musculus. In words: Mean survival time of the treated mice (Mus musculus) beyond that of the control animals against Plasmodium berghei at dose 40(mg/kg); Experiment II. The format is functional.
For experiment [9], the system named is Mus musculus. Kind of experiment: Mean survival time of the treated mice (Mus musculus) beyond that of the control animals against Plasmodium berghei at dose 40(mg/kg); Experiment I. The format is functional.
Experiment [10] in a line: Resistance index is defined as the ratio of IC50 of Plasmodium falciparum(W-2) clone to IC50 of Plasmodium falciparum(D6) clone. The format is functional. In outline:
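Ratio of IC50 W-2 to IC50 D-6 for P. falciparum. […] Activity is read as inhibition of tritiated hypoxanthine uptake.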

The subject of experiment [11] is Mus musculus. Kind of experiment: Mean survival time of the treated mice (Mus musculus) beyond that of the control animals against Plasmodium berghei at dose 80(mg/kg); Experiment II. Type of experiment: functional.
Experiment [12] has as its system Plasmodium falciparum. In words: […] antimalarial activity against Plasmodium falciparum W-2. Type of experiment: functional, organism-based.
The subject of experiment [13] is Mus musculus. Kind of experiment: Mean survival time of the treated mice (Mus musculus) beyond that of the control animals against Plasmodium berghei at dose 640(mg/kg); Experiment I; not active. The format is functional.
Experiment [14] has as its system Mus musculus. Kind of experiment: Mean survival time of the treated mice (Mus musculus) beyond that of the control animals against Plasmodium berghei at dose 320(mg/kg); Survival beyond 60 days is considered curative; Experiment I. Type of experiment: functional.
Experiment [15] concerns Mus musculus. Kind of experiment: Mean survival time of the treated mice (Mus musculus) beyond that of the control animals against Plasmodium berghei at dose 20(mg/kg); Experiment I. Type of experiment: functional.
The test system of experiment [16] is Mus musculus. In words: Mean survival time of the treated mice (Mus musculus) beyond that of the control animals against Plasmodium berghei at dose 80(mg/kg). The format is functional.
Experiment [17] relates to Mus musculus. Kind of experiment: Mean survival time of the treated mice (Mus musculus) beyond that of the control animals against Plasmodium berghei at dose 160 mg/kg). Type of experiment: functional.
For experiment [18], the system named is Mus musculus. Kind of experiment: Mean survival time of the treated mice (Mus musculus) beyond that of the control animals against Plasmodium berghei at dose 320(mg/kg). The format is functional.
The test system of experiment [19] is Mus musculus. In words: Mean survival time of the treated mice (Mus musculus) beyond that of the control animals against Plasmodium berghei at dose 40(mg/kg). The format is functional.
The subject of experiment [20] is Mus musculus. In words: Mean survival time of the treated mice (Mus musculus) beyond that of the control animals against Plasmodium berghei at dose 20(mg/kg). Type of experiment: functional.
Experiment [21] deals with Mus musculus. In words: Mean survival time of the treated mice (Mus musculus) beyond that of the control animals against Plasmodium berghei at dose 640(mg/kg); Survival beyond 60 days is considered curative. The format is functional.
In another experiment the test system is Plasmodium berghei. In words: […] antimalarial activity against drug-resistant Plasmodium berghei KBG173. Type of experiment: functional.
Experiment [22] concerns Mus musculus. In words: Mean survival time of the treated mice (Mus musculus) beyond that of the control animals against Plasmodium berghei at dose 640(mg/kg); Experiment II; Survival beyond 60 days is considered curative (C). Type of experiment: functional.
Experiment [23] relates to Mus musculus. In words: Mean survival time of the treated mice (Mus musculus) beyond that of the control animals against Plasmodium berghei at dose 320(mg/kg); Experiment I. Type of experiment: functional.
The test system of experiment [24] is Mus musculus. Kind of experiment: Mean survival time of the treated mice (Mus musculus) beyond that of the control animals against Plasmodium berghei at dose 640(mg/kg); Experiment I. The format is functional.
Experiment [25] has as its system Mus musculus. Kind of experiment: Mean survival time of the treated mice (Mus musculus) beyond that of the control animals against Plasmodium berghei at dose 160 (mg/kg); Experiment II; active (A). Type of experiment: functional.
Experiment [26] relates to Mus musculus. Kind of experiment: Mean survival time of the treated mice (Mus musculus) beyond that of the control animals against Plasmodium berghei at dose 320(mg/kg); Survival beyond 60 days is considered curative; Experiment II; Survival beyond 60 days is considered curative (C). The format is functional.

As for `CC1CC(C)CC2(C1)OOC1(CC(C)CC(C)C1)OO2` (stereo unspecified), the T-C with Mus musculus [1] stood at 2.4 days; in the experiment on Mus musculus [3] it was 7.4 days; with Mus musculus [4], 5.5 days; in the experiment with Mus musculus [5], 2 days; in the experiment on Mus musculus [6], 0.6 days; in the experiment on Mus musculus [7], 5.8 days. The T-C came to 1 days in the experiment with Mus musculus [8]; 1.3 days in the experiment on Mus musculus [9]; 3.8 days in the experiment with Mus musculus [11]; 1 days in the experiment on Mus musculus [14]; 1.5 days with Mus musculus [15]. Further, the IC50 in the experiment on Plasmodium falciparum [2] was found to be 50 nM; with Plasmodium falciparum [12], 13 nM. Moreover, the Resistance index in experiment [10] is 0.26. Further, the T-C entry in the experiment on Mus musculus [13] is “inactive”.

As to `C[C@@H]1CC[C@H]2[C@@H](C)C(=O)O[C@@H]3O[C@@]4(C)CC[C@@H]1[C@]32OO4` [ARTEMISININ], the T-C with Mus musculus [16] turned out to be 2.3 days; with Mus musculus [17] it was 3.9 days; with Mus musculus [18] it was 5.1 days; with Mus musculus [19] it was 1.7 days; in the experiment on Mus musculus [20], 1.5 days; with Mus musculus [21], 2 days. Moreover, the IC50 in the experiment with Plasmodium falciparum [2] was found to be 4.7 nM; with Plasmodium falciparum [12], 2.2 nM. Further, the Resistance index in [10] was 0.47. Also, it took a dose of 607 mg/kg to reach the 50% effect level in the experiment on Plasmodium berghei (ED50).

`CC1CCC2(CC1)OOC1(CCC(C)CC1)OO2` (stereo unspecified): the T-C in the experiment with Mus musculus [1] amounted to 0.1 days; with Mus musculus [3], 13 days; in the experiment with Mus musculus [4] it was 2.4 days; with Mus musculus [6], 0.3 days; in the experiment on Mus musculus [22] it was 1 days; in the experiment on Mus musculus [7] it was 3.2 days. The T-C amounted to 0.5 days with Mus musculus [8]; 0.4 days with Mus musculus [9]; 2 days with Mus musculus [11]; 1.9 days in the experiment with Mus musculus [23]; 1 days in the experiment with Mus musculus [13]; 0.1 days with Mus musculus [15]. Also, the IC50 with Plasmodium falciparum [2] turned out to be 8.2 nM; with Plasmodium falciparum [12] it was 58 nM. Also, in [10], the Resistance index came out at 7.1.

As to `C[C@@H]1CCCCC12OOC1(CCCC[C@@H]1C)OO2` (stereo partly specified) [WR-148999], the T-C with Mus musculus [1] was 1.6 days; with Mus musculus [4], 9.6 days; in the experiment on Mus musculus [24], 3 days; in the experiment with Mus musculus [6], 0.7 days; with Mus musculus [22], 5 days; in the experiment on Mus musculus [8] it was 1.2 days. In addition, the T-C in the experiment with Mus musculus [9] came out at 1.8 days; with Mus musculus [11] it was 5 days; with Mus musculus [23], 1 days; in the experiment with Mus musculus [25], 12 days; in the experiment with Mus musculus [15], 0.2 days; in the experiment on Mus musculus [26] it was 3 days. For the same compound, the figures for the IC50 with Plasmodium falciparum [2] and in the experiment with Plasmodium falciparum [12] were 6.9 nM and 3.4 nM, respectively. Moreover, in experiment [10], the Resistance index stood at 0.49. In the experiment with Plasmodium berghei, this compound gave a 50% effective dose (ED50) of 382 mg/kg.
